This is one part of a sample in which hits are shown more often than they occur.
INS-1E rescue: INS-1E beta cell protection from cytokine death; 0.1% of 20,000 active; protection from cytokine-induced ATP loss, % at 10 µM; INS-1E cytokine-induced death, ATP luminescence, 48 h; normalised: neutral wells 0, positive control 100;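 active = mean replicate protection from cytokine-induced ATP loss at least 50% and at least 75% of replicates each reaching 50%; inconclusive = meets only one of the two criteria, mean or replicate share; inactive = fails both the mean and replicate share criteria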
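Assay system – rat INS-1E insulinoma cell line · Quantity – 8000 cells per well · Buffer or medium – RPMI without phenol red, 5% FBS · Schedule – 48 h co-treatment, 10 min post-lysis read · Technique – luminescent ATP assay (CellTiter-Glo)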
T cruzi HTS: blocks T. cruzi growth inside host cells; intracellular Trypanosoma cruzi in host cells, plate reader; activity score (inhibition), % at 5.01 µM; 4.9% of 22,000 active; AID 651903; in the data active = activity score above about 55%; inconclusive = no clear call, values can overlap the other calls;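 note: parasites and compound incubated about four days before reading; 0% = median of neutral control wells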
A1 apoptosis 2: A1 inhibition read as caspase activation | 24,000 tested, under 10 active | MEF A1-2A-BIM cells, caspase-Glo luminescence, 3 h; percent of clofoctol response, DMSO zero | caspase activation, % (no concentration beside the values); in the data active = caspase activation above about 5.9%; inconclusive = no clear call, values can overlap the other calls; inactive = below about 2.2%
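Material: A1-2A-BIM-expressing MEF cells. Buffer or medium: RPMI-1640 plus 10% FBS. Incubation: cells settled overnight, compound exposure 3 h at 37 °C, 5% CO2. Signal: Caspase-Glo 3/7 luminescence, 1 h at room temperature.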
* marks the source's active call; other numbers are inactive results; ? = inconclusive; nt = no result shown.

SMILES | INS-1E rescue | T cruzi HTS | A1 apoptosis 2
COc1cc(Br)cc(/C=N/NC(=O)CCCCCCC(=O)O)c1O | 13 | -10 | 0
C[C@H]1CN([C@@H](C)CO)C(=O)c2cccc(NC(=O)Nc3ccc4c(c3)OCO4)c2O[C@@H]1CN(C)CC1CC1 | -11 | 4 | 0
C[C@@H]1CN([C@H](C)CO)C(=O)c2cccc(NC(=O)Nc3ccccc3)c2O[C@H]1CN(C)Cc1ccc(C(=O)O)cc1 | 10 | -14 | 0
C[C@H]1CN([C@@H](C)CO)C(=O)Cc2cc(NS(=O)(=O)c3ccc(F)cc3)ccc2O[C@@H]1CN(C)Cc1ccc(Oc2ccccc2)cc1 | -19 | 66* | 2
COC(=O)CCCCCCC(=O)N/N=C/c1ccccc1[N+](=O)[O-] | 9 | -18 | -2
C[C@@H]1CN([C@H](C)CO)C(=O)c2cccc(NC(=O)C3CCCCC3)c2O[C@H]1CN(C)Cc1ccc(Cl)c(Cl)c1 | -17 | 60* | 0
C[C@H](CO)N1C[C@H](C)[C@H](CN(C)Cc2cccc(C(F)(F)F)c2)Oc2ncc(-c3ccc(F)cc3)cc2C1=O | nt | 59* | nt
C[C@@H]1CCCCO[C@H](CN(C)Cc2ccc(Cl)c(Cl)c2)[C@@H](C)CN([C@@H](C)CO)C(=O)c2cc(NS(=O)(=O)c3ccc(F)cc3)ccc2O1 | nt | nt | -1
C=CCNC(=O)[C@@H]1[C@H]2C(=O)O[C@H](c3ccccc3)[C@H](c3ccccc3)N2[C@H](c2ccc(OCCO)cc2)[C@@]12C(=O)Nc1ccccc12 | nt | nt | -1
COc1ccc(CN(C)C[C@@H]2Oc3c(NC(=O)Nc4ccc(C(F)(F)F)cc4)cccc3C(=O)N([C@@H](C)CO)C[C@H]2C)cc1 | -95 | 67* | 0
C[C@@H]1CCCCO[C@@H](CN(C)S(=O)(=O)c2cccs2)[C@@H](C)CN([C@H](C)CO)C(=O)c2cc(NC(=O)Nc3ccc(C(F)(F)F)cc3)ccc2O1 | -12 | 67* | 0
COC(=O)CCCCCCC(=O)N/N=C/c1ccccc1 | nt | nt | -1
COc1ccc(S(=O)(=O)N(C)C[C@H]2Oc3ccc(NS(=O)(=O)c4ccc(Cl)cc4)cc3CC(=O)N([C@@H](C)CO)C[C@H]2C)cc1 | -6 | 62* | 1
C[C@H]1CN([C@@H](C)CO)C(=O)c2cccc(NC(=O)Nc3ccc(F)cc3)c2O[C@H]1CN(C)Cc1ccc(C(=O)Nc2ccccc2N)cc1 | -17 | 59* | nt
Cc1ccc(S(=O)(=O)N(C)C[C@@H]2Oc3ccc(NC(=O)Nc4ccc(C(F)(F)F)cc4)cc3CC(=O)N([C@@H](C)CO)C[C@H]2C)cc1 | nt | nt | -1
COc1ccc(Br)c(/C=N/NC(=O)c2ccccc2O)c1 | -15 | -9 | nt
C[C@H]1CN([C@@H](C)CO)C(=O)c2cccc(NC(=O)C3CCOCC3)c2O[C@H]1CN(C)CC1CC1 | 4 | -17 | 2
C[C@@H]1CN([C@H](C)CO)C(=O)c2cc(NC(=O)Cc3cn(C)c4ccccc34)ccc2O[C@@H]1CN(C)C(=O)Nc1ccc(C(F)(F)F)cc1 | -18 | 81* | nt
Cc1ccc(S(=O)(=O)Nc2ccc3c(c2)C(=O)N([C@@H](C)CO)C[C@H](C)[C@@H](CN(C)Cc2ccc(C(F)(F)F)cc2)O3)cc1 | nt | 65* | nt
O=C(CCCCCCC(=O)Nc1ccccc1O)N/N=C\c1ccc2ccccc2n1 | 4 | 12 | 0
Cc1ccc(F)cc1S(=O)(=O)N[C@@H]1CCN(Cc2ccc(CC(C)C)cc2)C1 | nt | nt | 0
COc1ccc(S(=O)(=O)Nc2ccc3c(c2)CC(=O)N([C@H](C)CO)C[C@H](C)[C@H](CN(C)CC2CCCCC2)O3)cc1 | -25 | -4 | nt
C[C@H](CO)N1C[C@H](C)[C@H](CN(C)S(=O)(=O)c2cccs2)Oc2ccc(NC(=O)Nc3ccc(C(F)(F)F)cc3)cc2CC1=O | -22 | 41 | -1
COc1ccc(CN(C)C[C@@H]2Oc3ccc(NS(=O)(=O)c4ccc(Cl)cc4)cc3CC(=O)N([C@H](C)CO)C[C@H]2C)cc1 | 0 | 68* | -1
Cc1noc(C)c1S(=O)(=O)Nc1ccc2c(c1)CC(=O)N([C@H](C)CO)C[C@@H](C)[C@@H](CN(C)Cc1ccc(Oc3ccccc3)cc1)O2 | 13 | 67* | 0
SMILES | INS-1E rescue | T cruzi HTS | A1 apoptosis 2
COc1ccc(/C=C2\SC(=S)N(CCCC(=O)NC34CC5CC(CC(O)(C5)C3)C4)C2=O)cc1 | nt | nt | -6
C[C@H](CO)N1C[C@H](C)[C@H](CN(C)S(=O)(=O)c2ccc(Cl)cc2)Oc2c(NC(=O)c3nc4ccccc4s3)cccc2C1=O | -58 | 71* | 0
C[C@H](CO)N1C[C@H](C)[C@H](CN(C)C(=O)Nc2cccc3ccccc23)Oc2c(NC(=O)Nc3ccc(C(F)(F)F)cc3)cccc2C1=O | -14 | 66* | nt
COc1ccc(/C=N/NC(=O)CCCCCC(=O)Nc2ccccc2O)c(OC)c1 | 19 | -11 | 0
C[C@@H]1CN([C@@H](C)CO)C(=O)c2cc(NS(=O)(=O)c3ccccc3)ccc2O[C@@H]1CN(C)Cc1ccc(Cl)c(Cl)c1 | -29 | 13 | -2
C[C@H](CO)N1C[C@H](C)[C@@H](CN(C)CC2CC2)Oc2ccc(NC(=O)Nc3ccc(C(F)(F)F)cc3)cc2CC1=O | nt | nt | 1
C[C@@H]1CN([C@@H](C)CO)C(=O)c2cc(NC(=O)Nc3ccc(C(F)(F)F)cc3)ccc2O[C@H]1CN(C)Cc1ccc(C(=O)Nc2ccccc2N)cc1 | 2 | 39 | nt
[N-]=[N+]=NCc1ccccc1C[C@@]1(C(=O)NCCN2CCOCC2)N=C(c2ccc(OCCCO)cc2)O[C@@H]1c1ccccc1 | nt | nt | 0
COC(=O)CCCCCCC(=O)N/N=C/c1cc(Cl)cc(Cl)c1O | 17 | 20 | nt
O=C(CCCCCCC(=O)Nc1ccccc1O)N/N=C/c1cccnc1Br | 4 | 4 | nt
C[C@@H]1CN([C@@H](C)CO)C(=O)Cc2cc(NC(=O)CCCCCC(=O)Nc3ccccc3N)ccc2O[C@@H]1CN(C)S(=O)(=O)c1ccccc1 | 1 | 1 | -1
O=C(N/N=C/c1ccccc1O)c1ccccc1O | -135 | 32 | nt
C[C@H]1CN([C@@H](C)CO)C(=O)c2cc(N(C)C)ccc2O[C@H]1CN(C)Cc1ccc(C(=O)Nc2ccccc2N)cc1 | 6 | 17 | nt
Cc1ccc(S(=O)(=O)N[C@@H](Cc2ccccc2)C(=O)NCCN=[N+]=[N-])cc1 | nt | nt | 1
Cc1ccc(S(=O)(=O)Nc2ccc3c(c2)C(=O)N([C@H](C)CO)C[C@H](C)[C@H](CN(C)Cc2ccc(C(F)(F)F)cc2)OCCCC[C@@H](C)O3)cc1 | -36 | 66* | nt
O=C(NCc1ccccc1)C1=C[C@@H](c2cccs2)C[C@@H](OCc2ccc(CO)cc2)O1 | nt | nt | 1
CC(C)(C)/C=N/NC(=O)CCCCCCC(=O)Nc1ccccc1O | 3 | -1 | 0
